Measured values taken from publication PMC12219203 (Nature Communications, 2025).

What was measured:
[1] = target: NOD1 (Homo sapiens, UniProt Q9Y239); assay: HEK-Blue NOD1 SEAP reporter assay; assay type: cell-based; conditions: GM, M 20 μM; 18 h
Summary of the method: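 HEK-Blue hNod1 or hNod2 cells were seeded at 50,000 cells/well in DMEM/10% FBS without selection antibiotics and stimulated at once for 18 h (n = 3). Supernatant was mixed 1:4 with Quanti-Blue and incubated 6 h at 37 °C, and absorbance was read at 620 nm. Values were blanked against water-treated wells, and the respective parental Null cell readouts were subtracted.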

[2] = target: mTLR4/mMD2 (wt / F119A) (Mus musculus, UniProt Q9JHF9+Q9QUK6, F119A); assay: NF-κB SEAP in HEK-Blue Null1, mTLR4 wt / mMD2 F119A; assay type: cell-based; conditions: GM 0.4, 0.2 mM, 24 h
Summary of the method: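 Site-directed mTLR4 or mMD2 variants were made by mutagenesis. HEK-Blue Null1 cells were co-transfected 16 h with 500 ng mTLR4 and mMD2-Myc plasmids (1:1) by lipofection; mock cells got water/Lipofectamine. After a medium change, cells were treated 24 h. Supernatant SEAP was measured with Quanti-Blue (37 °C, 6 h, A620), normalized to H2O-treated cells; mean ± s.e.m., n = 3.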

[3] = target: mTLR4/mMD2 (Q339A / wt) (Mus musculus, UniProt Q9JHF9+Q9QUK6, Q339A); assay: NF-κB SEAP in HEK-Blue Null1, mTLR4 Q339A / mMD2 wt; assay type: cell-based; conditions: GM 0.4, 0.2 mM, 24 h
Summary of the method: (§1)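 Point mutants of mTLR4 or mMD2 were made by site-directed mutagenesis. HEK-Blue Null1 cells were co-transfected by lipofection for 16 h with 500 ng total of mTLR4 and Myc-tagged mMD2 plasmids (1:1); mock wells received lipofection reagent only. After a medium change the next day, cells were treated for 24 h. NF-κB SEAP was measured and normalised to water-treated samples; data are mean ± s.e.m., n = 3.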

[4] = system: IRF signaling in RAW-Dual Tlr4-/- cells; assay: RAW-Dual Tlr4-/- IRF reporter; assay type: cell-based, mouse; conditions: 24 h
Summary of the method: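 RAW-Dual Tlr4-/- cells were seeded at 100,000 cells/well without selection antibiotics, 24 h before a 24 h exposure to test compounds. IRF-driven secreted luciferase was measured by mixing 20 µL supernatant with 50 µL Quanti-Luc 4 and reading luminescence immediately.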

[5] = target: recombinant mTLR4 protein (Mus musculus, UniProt Q9QUK6); assay: mTLR4 pulldown by immobilized GM-agarose beads; assay type: binding; conditions: pre-incubation of mTLR4 with excess GM
Summary of the method: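 An azide-tagged test-compound probe (2.5 mM) was clicked onto alkyne agarose beads (1.2 mM ascorbate, 0.5 mM CuSO4, 0.5 mM THPTA, 4 °C, 3 h); control beads lacked probe. Beads were incubated overnight at 4 °C in water with recombinant mouse TLR4(26-638)-His6 (100 or 50 ng), optionally pre-incubated with free competitor. Flow-through, wash and boiled eluate were analysed by Coomassie-stained SDS-PAGE.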

[6] = system: NF-κB signaling in RAW-Dual WT cells; assay: RAW-Dual WT NF-κB reporter; assay type: cell-based, mouse; conditions: 24 h
Summary of the method: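 RAW-Dual cells (WT or Tlr4-/-) were seeded at 100,000 cells/well in complete DMEM without selection antibiotics, 24 h before treatment. Test compounds were added for 24 h (n = 3). NF-κB-driven SEAP was read by mixing supernatant 1:4 with Quanti-Blue, incubating 6 h at 37 °C and measuring absorbance at 620 nm, blanked against water-treated wells.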

[7] = system: NF-κB p65 and MAPK p38 phosphorylation in Tlr4-/- BMDMs; assay: Immunoblot of p65 and p38 phosphorylation in Tlr4-/- BMDMs; assay type: cell-based, mouse; conditions: GM 5 mM
Summary of the method: (§2)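 Bone-marrow macrophages from WT or Tlr4-/- C57BL/6J mice were stimulated directly with 5 mM test compound or 500 ng/mL LPS. Cells were lysed in Tris/SDS/Triton buffer with protease and phosphatase inhibitors plus 10 mM DTT and boiled, then run on SDS-PAGE and transferred to PVDF. Blots were probed with rabbit antibodies to total or phospho-p65, total or phospho-p38 and GAPDH (1:1000, 4 °C overnight), then HRP anti-rabbit (1:5000).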

[8] = system: NF-κB p65 and MAPK p38 phosphorylation in WT BMDMs; assay: Immunoblot of p65 and p38 phosphorylation in WT BMDMs; assay type: cell-based, mouse; conditions: GM 5 mM
Summary of the method: as §2

[9] = system: WT mice sera; assay: Multiplex immunoassay of serum cytokines and chemokines in mice; assay type: in vivo, mouse; conditions: GM 10 mg/kg i.p. daily, no DSS
Summary of the method: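 Mice received daily intraperitoneal injections, with PBS (5 mL/kg) as vehicle. Serum was analysed with a bead-based inflammatory cytokine/chemokine panel according to the kit protocol, read on a flow cytometer with a high-throughput sampler.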

[10] = system: WT C57BL/6 J mice; assay: DSS-induced colitis model in WT mice; assay type: in vivo, mouse; conditions: GM 10 mg/kg i.p. daily
Summary of the method: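 Male SPF C57BL/6J mice aged 7–8 weeks, WT or Tlr4-/- (bred in house), were age-, weight- and sex-matched. They drank 3% (w/v) DSS water for 7 days and were then euthanised. Test compound (10 mg/kg) or PBS (5 mL/kg) was given i.p. daily from 2 days before DSS until the end. Body weight was recorded daily.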

[11] = system: RAW264.7 cells; assay: Cytokine expression in RAW264.7 macrophages; assay type: cell-based, mouse; conditions: GM 1-4 mM, M 4 mM, 24 h
Summary of the method: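 RAW264.7 cells were kept in high-glucose IMDM with HEPES, 5% heat-inactivated FBS and penicillin/streptomycin at 37 °C, 5% CO2. They were exposed to test compounds for 24 h (n = 4). Total RNA was extracted with a column kit, and TNF-α and IL-6 transcripts were quantified by RT-qPCR using the 2-ΔΔCt method, normalised to β-act.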

[12] = target: mTLR4/mMD2 (wt / F126A) (Mus musculus, UniProt Q9JHF9+Q9QUK6, F126A); assay: NF-κB SEAP in HEK-Blue Null1, mTLR4 wt / mMD2 F126A; assay type: cell-based; conditions: GM 0.4, 0.2 mM; LPS 100 ng/mL; 24 h
Summary of the method: as §1

mTLR4/mMD2 (Q339A / wt), sequence (Q9QUK6 26-835 Q339A): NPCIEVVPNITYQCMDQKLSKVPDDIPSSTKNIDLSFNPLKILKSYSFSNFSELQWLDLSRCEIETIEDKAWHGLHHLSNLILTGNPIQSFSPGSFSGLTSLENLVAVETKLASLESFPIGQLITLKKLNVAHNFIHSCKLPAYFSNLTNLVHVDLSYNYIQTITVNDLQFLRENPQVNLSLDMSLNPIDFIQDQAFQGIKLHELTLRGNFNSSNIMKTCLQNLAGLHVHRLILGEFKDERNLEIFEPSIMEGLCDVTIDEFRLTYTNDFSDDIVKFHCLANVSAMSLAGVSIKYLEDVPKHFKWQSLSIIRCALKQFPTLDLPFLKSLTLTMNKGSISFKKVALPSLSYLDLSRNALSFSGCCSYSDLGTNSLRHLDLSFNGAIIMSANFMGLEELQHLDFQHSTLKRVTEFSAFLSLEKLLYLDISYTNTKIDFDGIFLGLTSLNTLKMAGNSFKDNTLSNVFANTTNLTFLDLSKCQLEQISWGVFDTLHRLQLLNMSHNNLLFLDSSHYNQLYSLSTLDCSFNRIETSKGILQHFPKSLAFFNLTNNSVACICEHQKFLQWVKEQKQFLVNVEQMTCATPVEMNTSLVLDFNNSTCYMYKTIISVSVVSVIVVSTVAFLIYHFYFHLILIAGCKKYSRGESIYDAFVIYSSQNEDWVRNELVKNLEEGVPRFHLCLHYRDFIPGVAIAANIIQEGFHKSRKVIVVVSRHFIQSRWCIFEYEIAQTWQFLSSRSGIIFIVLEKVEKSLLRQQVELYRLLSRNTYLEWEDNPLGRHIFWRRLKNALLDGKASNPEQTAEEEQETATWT
mTLR4/mMD2 (Q339A / wt), sequence (Q9JHF9 19-160): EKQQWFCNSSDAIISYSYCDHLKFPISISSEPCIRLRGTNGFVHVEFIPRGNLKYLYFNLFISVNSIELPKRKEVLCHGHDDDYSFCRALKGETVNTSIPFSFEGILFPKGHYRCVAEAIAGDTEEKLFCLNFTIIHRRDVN
mTLR4/mMD2 (wt / F119A), sequence (Q9QUK6 26-835): as the sequence (Q9QUK6 26-835 Q339A) above, with A314Q counted along it
mTLR4/mMD2 (wt / F119A), sequence (Q9JHF9 19-160 F119A): as the sequence (Q9JHF9 19-160) above, with F101A counted along it
mTLR4/mMD2 (wt / F126A), sequence (Q9QUK6 26-835): as the sequence (Q9QUK6 26-835 Q339A) above, with A314Q counted along it
mTLR4/mMD2 (wt / F126A), sequence (Q9JHF9 19-160 F126A): as the sequence (Q9JHF9 19-160) above, with F108A counted along it
NOD1, sequence (Q9Y239 whole entry): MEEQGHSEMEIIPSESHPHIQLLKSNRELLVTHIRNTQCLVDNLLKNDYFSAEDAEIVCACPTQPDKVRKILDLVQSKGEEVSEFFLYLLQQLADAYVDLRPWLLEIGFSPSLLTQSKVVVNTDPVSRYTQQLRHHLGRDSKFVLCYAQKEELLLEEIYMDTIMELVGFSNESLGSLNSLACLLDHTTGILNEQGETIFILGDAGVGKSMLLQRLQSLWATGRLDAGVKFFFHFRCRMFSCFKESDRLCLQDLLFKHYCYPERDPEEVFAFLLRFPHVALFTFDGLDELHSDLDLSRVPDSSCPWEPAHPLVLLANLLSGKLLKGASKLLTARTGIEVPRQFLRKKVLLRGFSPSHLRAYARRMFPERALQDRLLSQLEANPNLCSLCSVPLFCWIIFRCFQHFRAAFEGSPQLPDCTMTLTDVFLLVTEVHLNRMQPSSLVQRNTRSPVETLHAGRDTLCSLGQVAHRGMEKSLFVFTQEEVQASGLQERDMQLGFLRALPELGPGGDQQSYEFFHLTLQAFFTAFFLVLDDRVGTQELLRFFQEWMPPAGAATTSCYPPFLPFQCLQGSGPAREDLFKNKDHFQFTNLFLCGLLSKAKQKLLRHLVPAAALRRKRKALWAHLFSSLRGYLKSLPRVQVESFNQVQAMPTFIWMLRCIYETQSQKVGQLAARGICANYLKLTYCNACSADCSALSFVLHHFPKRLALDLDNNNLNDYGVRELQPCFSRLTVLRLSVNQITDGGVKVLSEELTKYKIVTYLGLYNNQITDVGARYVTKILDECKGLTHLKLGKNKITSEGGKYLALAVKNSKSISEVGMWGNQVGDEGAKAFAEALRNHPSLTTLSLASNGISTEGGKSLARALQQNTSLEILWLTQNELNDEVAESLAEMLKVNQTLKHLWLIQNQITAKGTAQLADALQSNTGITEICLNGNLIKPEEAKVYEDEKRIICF
recombinant mTLR4 protein, sequence (Q9QUK6 26-638): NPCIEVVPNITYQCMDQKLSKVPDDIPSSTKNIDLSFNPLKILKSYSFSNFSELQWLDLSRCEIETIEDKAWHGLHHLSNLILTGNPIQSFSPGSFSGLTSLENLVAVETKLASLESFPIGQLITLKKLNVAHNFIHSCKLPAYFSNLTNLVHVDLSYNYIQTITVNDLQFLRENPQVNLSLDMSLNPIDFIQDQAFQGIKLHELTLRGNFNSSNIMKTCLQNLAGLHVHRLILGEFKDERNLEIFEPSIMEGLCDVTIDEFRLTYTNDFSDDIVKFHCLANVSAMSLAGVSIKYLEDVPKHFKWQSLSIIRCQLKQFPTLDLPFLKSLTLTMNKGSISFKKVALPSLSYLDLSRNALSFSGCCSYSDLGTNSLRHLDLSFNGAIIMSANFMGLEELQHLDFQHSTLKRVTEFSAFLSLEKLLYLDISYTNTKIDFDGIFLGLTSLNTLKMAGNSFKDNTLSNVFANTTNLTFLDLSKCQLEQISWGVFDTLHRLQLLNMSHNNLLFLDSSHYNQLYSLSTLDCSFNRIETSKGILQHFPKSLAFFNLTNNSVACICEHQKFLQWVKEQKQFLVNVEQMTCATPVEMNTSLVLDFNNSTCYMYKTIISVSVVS

`CC(=O)N[C@H]1[C@H](O[C@H]2[C@H](O[C@H](C)C(=O)O)[C@@H](NC(C)=O)C(O)O[C@@H]2CO)O[C@H](CO)[C@@H](O)[C@@H]1O` (stereo partly drawn) [GM, N-acetylglucosamine-β−1,4-N-acetylmuramic acid] was tested, and the “NOD1 activation in HEK-Blue reporter cells (in words)” value [1] was “unable to activate NOD1/2”, the “Effect of mutation mMD-2_F119 on NF-κB activity (in words)” value [2] was “did not significantly impair the activity of GM” and the “Effect of mutation mTLR4 Q339 on NF-κB activity (in words)” value [3] was “abolished GM-triggered NF-κB activity”. The “IRF signaling in RAW-Dual Tlr4-/- cells (in words)” value [4] was “minimal activity”, the “Competition of mTLR4 binding to GM-1-resin by excess free ligand” value [5] was “dose-dependent decrease in the amount of mTLR4 bound to GM-1-resin” and the “NF-κB signaling in RAW-Dual WT cells (in words)” value [6] was “dose-dependent activation of both NF-κB and IRF signaling”. For the same compound, the “p65 and p38 phosphorylation in Tlr4-/- BMDMs” value [7] was “absence of p65 and p38 phosphorylation”, the “p65 and p38 phosphorylation in WT BMDMs” value [8] was “mild increase in phosphorylation” and the “Circulating cytokines and chemokines in mice, GM alone” value [9] was “does not significantly alter circulating cytokines and chemokines in mice”. The “H&E-stained colonic tissue, WT DSS mice” value ([10]; 3% DSS) was “reduced epithelial erosion and mononuclear cell infiltration”, the “Colonic Il10, WT DSS mice” value ([10]; 3% DSS, RT-qPCR) was “no significant change in Il10 was observed” and the “Colonic cytoprotective factors Keap1 and Hspb1, WT DSS mice” value ([10]; 3% DSS, RT-qPCR) was “upregulated”. The “Colonic expression of Tnfa, Il1b, Ccl2, WT DSS mice” value ([10]; 3% DSS, RT-qPCR) was “significantly suppressed”, the Morbidity in mice ([10]; without DSS treatment) was “did not result in any morbidity in mice” and the “Immuno-stimulatory activity (TNF-α, IL-6) in RAW264.7 (in words)” value [11] was “dose-dependent immuno-stimulatory activity”. For the same compound, the “Effect of mutation mMD-2_F126 on NF-κB activity (in words)” value [12] was “abrogated NF-κB activation”.
